Laboratory results published in publication PMC9008867 (Therapeutic Advances in Medical Oncology, 2022).
Read-outs that look alike come from different tables or passages of the source.

Legend:
[1] = Plasma selinexor pharmacokinetics; format: in vivo, human
[2] = test system: relapsed or refractory diffuse large B cell lymphoma; settings: relapsed or refractory DLBCL; cited from earlier work
[3] = cited from earlier work
[4] = test system: metastatic castration-resistant prostate cancer; settings: eight patients with measurable disease at baseline; cited from earlier work
colorectal cancer = test: Exploratory PFS subgroup analysis in advanced colorectal cancer patients; format: in vivo, human
[5] = test system: Asian patients with advanced or metastatic malignancies; test: Adverse events; format: in vivo, human; settings: Schedule 2; patients n (%)
How it was run: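 Test compound given orally by schedule. Schedule 1: Mon/Thu, 28-day cycle. Schedule 2: Mondays weekly, 28-day cycle. Schedule 3: Mon/Wed for 2 of 3 weeks, 21-day cycle. Schedule 4: Mon/Wed/Fri, 28-day cycle. All patients received anorexia/nausea prophylaxis. AEs were recorded up to 30 days after the last dose and graded every 2 weeks for cycles 1–2, then every 4 weeks.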

[6] = test system: metastatic triple-negative breast cancer; settings: 10 heavily pretreated patients; cited from earlier work
leukocytes = settings: cited from earlier work
[7] = test system: Asian patients with advanced or metastatic malignancies; test: Phase 1a 3 + 3 dose escalation: DLT, MTD, RP2D, tolerability, deaths; format: in vivo, human
How it was run: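 Modified 3+3 design: ≥3 patients per cohort, expanded to six after one DLT; DLTs were assessed in cycle 1. DLT was possibly drug-related grade ≥3 nonhaematological toxicity (not reversible asymptomatic electrolyte changes or hair loss). Haematological DLT: grade 4 neutropenia ≥7 days, febrile neutropenia, or grade ≥3 thrombocytopenia with bleeding. 2/6 DLTs set the MTD; RP2D was the next lower level. Deaths were counted within 30 days of last dose.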

[8] = Caucasian patients, 39 mg/m^2, n = 9
[9] = Schedule 2, 70 mg/m^2 once a week, six patients
[10] = Schedule 3, 50 mg/m^2, subsequent four patients

O=C(/C=C\n1cnc(-c2cc(C(F)(F)F)cc(C(F)(F)F)c2)n1)NNc1cnccn1 [selinexor]
AUC0-8 dose proportionality ([1]; among 40, 50 and 60 mg/m^2 doses): dose-proportional
predose concentrations after multiple doses ([1]; cycle 1 day 15 or cycle 2 day 8/day 15): either 0 or close to 0
AUC(0-t) ([1]; human, plasma, oral, 40 mg/m2): 5340 ± 1540 ng·h/mL
Cmax ([1]; human, plasma, oral, 40 mg/m2): 567 ± 159 ng/mL
Tmax ([1]; human, plasma, po, 60 mg/m2): 1 to 4 h
mean T1/2 ([1]; oral, 40-60 mg/m^2): ~ 6 h
complete response rate [2]: 13%
AUC0-48 [3, 8]: 5829 ± 1587 ng·h/mL
Cmax [3, 8]: 553 ± 238 ng/mL
Mean half-life ([3]; study KCP-330-002): ~ 6 h
patients achieving partial response [4]: 25%
patients achieving stable disease as best radiographic response [4]: 50%
HR for PFS (colorectal cancer; RAS/PIK3CA pathway mutation vs wild-type, p = 0.09, log-rank): 0.58 (0.25–1.32)
median PFS (colorectal cancer; colorectal cancer patients with a RAS/PIK3CA pathway mutation): 86 days
median PFS (colorectal cancer; colorectal cancer patients, RAS/PIK3CA wild-type): 50 days
PFS (colorectal cancer; one heavily pretreated colorectal cancer patient with BRAF V600E somatic mutation): 129 days
Abdominal discomfort, Any grade [5]: 4 (23.52) %
Abdominal discomfort, G1/G2 [5]: 4 (23.52) %
Anaemia, Any grade [5]: 6 (35.29) %
Anorexia, Any grade [5]: 10 (58.8) %
Back pain, Any grade [5]: 1 (5.88) %
Constipation, Any grade [5]: 1 (5.88) %
Diarrhoea, Any grade [5]: 3 (17.64) %
Edema, Any grade [5]: 1 (5.88) %
Fatigue, Any grade [5]: 14 (82.35) %
Hypokalaemia, Any grade [5]: 2 (11.76) %
Hypomagnesemia, Any grade [5]: 5 (29.41) %
Hyponatremia, Any grade [5]: 11 (64.70) %
Hypophosphatemia, Any grade [5]: 3 (17.64) %
Hypotension, Any grade [5]: 1 (5.88) %
Intention tremor, Any grade [5]: 1 (5.88) %
Mucositis, Any grade [5]: 1 (5.88) %
Nausea, Any grade [5]: 11 (64.70) %
Neutropenia, Any grade [5]: 2 (11.76) %
Palpitation, Any grade [5]: 1 (5.88) %
Pneumonitis, Any grade [5]: 1 (5.88) %
Raised amylase/lipase, Any grade [5]: 1 (5.88) %
Raised amylase/lipase, G1/G2 [5]: 1 (5.88) %
Thrombocytopenia, Any grade [5]: 6 (35.29) %
Vomiting, Any grade [5]: 7 (41.17) %
Weight loss, Any grade [5]: 5 (29.41) %
objective responses [6]: did not result in any objective responses
PD-1 and CTLA4 gene expression (leukocytes): increase
tolerability ([7]; 40 mg/m^2 given 2 out of 3 weeks, Asian patient cohort): most tolerable
DLTs ([7]; Schedule 1, 40 mg/m^2 twice-a-week continuous, six patients): no DLTs were observed
patients with DLTs ([7]; Schedule 2, 50 mg/m^2 once a week, three patients): none of the three patients
DLTs ([7]; Schedule 2, 60 mg/m^2 once a week, three patients): did not show any DLTs
patients with grade 3 fatigue that persisted for more than 5 days ([7]; Schedule 2, 70 mg/m^2 once a week, additional four patients): one patient
patients with grade 3 thrombocytopenia [7, 9]: one patient
patients with grade 3 vomiting [7, 9]: one patient
patients developing DLTs ([7]; Schedule 3, 40 mg/m^2 twice a week 2 out of 3 weeks): 0/3
patients with G3 fatigue ([7]; Schedule 3, 50 mg/m^2, first six patients): one out of six patients
patients with G3 dehydration from loss of appetite [7, 10]: One out of the subsequent four patients
patients with G3 hyponatremia [7, 10]: one other patient
patients with G3 diarrhoea and G3 syncope ([7]; Schedule 4, 16 mg/m^2 three times a week continuous): two out of five patients
patients developing DLTs (G3 fatigue and G3 septicaemia) ([7]; Schedule 4, 20 mg/m^2 three times a week continuous): two out of six patients
tolerability of schedule ([7]; Schedule 4, three-times-a-week continuous dosing): deemed intolerable
deaths within 30 days of the last study drug administration ([7]; phase 1a cohort, none related to the study drug): eight
RP2D, flat dose ([7]; twice a week with a 1-week drug holiday every 3-week cycle): 60 mg
